ChEMBL document CHEMBL4732173, “Easily accessed nitroquinolones exhibiting potent and selective anti-tubercular activity” (Eur J Med Chem, 2021)
In brackets after ≈: the same amount, converted by molar mass.

The compounds below were run on Mycobacterium tuberculosis (assay: Antitubercular activity against Mycobacterium tuberculosis harboring gfp reporter gene and DrpE1 mutation assessed as inhibition of bacterial growth incubated for 14 days by fluorescence based analysis). Conditions: time 14 day.
Format: functional

| SMILES | MIC90 |
| --- | --- |
| COCCNC(=O)c1cn(Cc2ccc(F)cc2)c2ccc([N+](=O)[O-])cc2c1=O | 62.5 µM (≈ 25 µg/mL) |

What follows are compounds tested on Mycobacterium tuberculosis (assay: Antitubercular activity against Mycobacterium tuberculosis harboring gfp reporter gene and wild type DrpE1 assessed as inhibition of bacterial growth incubated for 14 days by fluorescence based analysis). Conditions: 336 h, time 14 day.
Format: functional
Method in brief: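 Controls were rifampicin at 2× MIC and 5% DMSO. Plates ran 14 days at 37 °C, 5% CO2, with GFP read at ex 485/em 520. Data were normalised and curve-fitted (Levenberg-Marquardt). MIC90 is the lowest concentration inhibiting >90% of growth.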

| SMILES | MIC90 |
| --- | --- |
| N#Cc1cccc(Cn2cc(C(=O)NCCOCCO)c(=O)c3cc([N+](=O)[O-])ccc32)c1 | 15 µM (≈ 6.54 µg/mL) |
| N#Cc1cccc(Cn2cc(C(=O)NCCNCCO)c(=O)c3cc([N+](=O)[O-])ccc32)c1 | 3.69 µM (≈ 1.61 µg/mL) |
| O=C(NO)c1cn(Cc2cccc(Cl)c2)c2ccc([N+](=O)[O-])cc2c1=O | 125 µM (≈ 46.7 µg/mL) |
| O=C(NCCNCCO)c1cn(Cc2ccc(F)cc2)c2ccc([N+](=O)[O-])cc2c1=O | 0.919 µM (≈ 0.394 µg/mL) |
| O=C(NCCN1CCOCC1)c1cn(Cc2cccc(Cl)c2)c2ccc([N+](=O)[O-])cc2c1=O | 31.9 µM (≈ 15 µg/mL) |
| O=C(NCCOCCO)c1cn(Cc2ccc(F)cc2)c2ccc([N+](=O)[O-])cc2c1=O | 8.08 µM (≈ 3.47 µg/mL) |
| CCOC(=O)c1c[nH]c2c(C(F)(F)F)cc([N+](=O)[O-])cc2c1=O | 1.84 µM (≈ 0.609 µg/mL) |
| COCCNC(=O)c1cn(Cc2cccc(Cl)c2)c2ccc([N+](=O)[O-])cc2c1=O | 0.675 µM (≈ 0.281 µg/mL) |
| O=C(NCCNCCO)c1cn(Cc2cccc(F)c2)c2ccc([N+](=O)[O-])cc2c1=O | 3.7 µM (≈ 1.59 µg/mL) |
| O=C(NCCN1CCOCC1)c1cn(Cc2cccc(Br)c2)c2ccc([N+](=O)[O-])cc2c1=O | > 125 µM |
| N#Cc1cccc(Cn2cc(C(=O)NO)c(=O)c3cc([N+](=O)[O-])ccc32)c1 | > 125 µM |
| COCCNC(=O)c1cn(Cc2cccc(C#N)c2)c2ccc([N+](=O)[O-])cc2c1=O | > 125 µM |
| O=C(NO)c1cn(Cc2cccc(F)c2)c2ccc([N+](=O)[O-])cc2c1=O | > 125 µM |
| O=C(NCCN1CCOCC1)c1cn(Cc2cccc(F)c2)c2ccc([N+](=O)[O-])cc2c1=O | > 125 µM |
| N#Cc1cccc(Cn2cc(C(=O)O)c(=O)c3cc([N+](=O)[O-])ccc32)c1 | > 125 µM |
| COCCNC(=O)c1cn(Cc2cccc(F)c2)c2ccc([N+](=O)[O-])cc2c1=O | > 125 µM |
| COCCNC(=O)c1cn(Cc2ccc(F)cc2)c2ccc([N+](=O)[O-])cc2c1=O | < 0.244 µM |
| O=C(NO)c1cn(Cc2cccc(Br)c2)c2ccc([N+](=O)[O-])cc2c1=O | > 125 µM |
| O=C(NCCOCCO)c1cn(Cc2cccc(Cl)c2)c2ccc([N+](=O)[O-])cc2c1=O | 16 µM (≈ 7.15 µg/mL) |
| O=C(NCCOCCO)c1cn(Cc2cccc(F)c2)c2ccc([N+](=O)[O-])cc2c1=O | > 125 µM |
| COCCNC(=O)c1cn(Cc2ccc(C#N)cc2)c2ccc([N+](=O)[O-])cc2c1=O | > 125 µM |
| N#Cc1ccc(Cn2cc(C(=O)NCCOCCO)c(=O)c3cc([N+](=O)[O-])ccc32)cc1 | 14 µM (≈ 6.11 µg/mL) |
| N#Cc1ccc(Cn2cc(C(=O)NCCNCCO)c(=O)c3cc([N+](=O)[O-])ccc32)cc1 | > 125 µM |
| NNC(=O)c1ccncc1 [ISONIAZID] | 0.2 µM (≈ 0.0274 µg/mL) |
| CO[C@H]1/C=C/O[C@@]2(C)Oc3c(C)c(O)c4c(O)c(c(/C=N/N5CCN(C)CC5)c(O)c4c3C2=O)NC(=O)/C(C)=C\C=C\[C@H](C)[C@H](O)[C@@H](C)[C@@H](O)[C@@H](C)[C@H](OC(C)=O)[C@@H]1C [RIFAMPIN] | 0.01 µM (≈ 0.00823 µg/mL) |
